Compound activity as filed in PubChem BioAssay.
This is a sample that favours compounds with a hit; in the whole collection about 2.7% have one here.
Yeast growth inh: yeast BB579 growth reduction in restrictive medium; S. cerevisiae BB579 growth, OD615, 48 h; inhibition, % at 10 µM; actives 0.51% (n = 140,000); AID 804;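 active = inhibition above a set limit, 3 SD over the mean compound inhibition, cut at about 44% in these data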
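Test system: DeaD yeast strain BB579 / Buffer or medium: restrictive glucose-based CSMM-D medium / Doses: single 10 µM dose / Schedule: 4 h cell preincubation, 48 h compound exposure, 30 °C humidified / Technique: culture absorbance at 615 nm / Controls: amphotericin B positive control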
Yeast lifespan up: extends the lifespan of yeast | S. cerevisiae growth with nicotinamide, OD615; deaD strain in restrictive glucose medium | inhibition of the nicotinamide effect, % at 10 µM | actives 0.68% (n = 130,000);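 active = inhibition above a set limit, placed 3 SD over the median of all compounds, cut at about 26% in these data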
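Measured by: optical density (absorbance) at 615 nm; System: modified budding yeast, DeaD strain; Medium: restrictive CSMM-D dextrose medium; Timing: 4 h preincubation then 48 h treatment at 30 °C.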
RAM inhibit: inhibitors of the yeast RAM network; S. cerevisiae dse1pr::URA3 reporter, 5-FOA growth OD615, 2 d; analog-sensitive cbk1-as2 kinase mutant strain; actives 1.8% (n = 190,000); AID 868; inhibition, % at 50 µM;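 active = inhibition above a set limit, 3 SD over mean compound inhibition, cut at about 8.4% in these data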;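 note: inhibition rescues growth on 5-FOA so higher OD means more RAM inhibition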
SDO1 yeast rescue: sdo1-depleted yeast growth rescue; S. cerevisiae sdo1-depleted JHY4D growth rescue, OD600 30 h; hits give high values; pdr5 snq2 efflux-pump mutant strain; z-score at 10 µM; actives 0.21% (n = 140,000);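 active = z-score above 3 at both the 24 hr and the 30 hr optical density reads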
sdo1 rescue conf: confirmation of growth rescue in SDO1-depleted yeast, bone marrow failure. AID 949. shares compounds with SDO1 yeast rescue. OD recovery (no concentration beside the values). S. cerevisiae JHY4D (SDO1-depleted) growth rescue, OD600, 30 h; hits give high values; efflux-deficient strain, SNQ2 and PDR5 mutated. actives 44% (n = 440);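 active = yeast growth recovered at 30 hours, either rising with dose fitted slope above 0.001 or with average optical density gain above 0.07, some results past the limit were not filed as active; inactive = growth falling with dose or no effect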
Each line names hits and unclear results; the compound was inactive in the other large screens (follow-up assays come after a bar, where shown); ! = a repeat was not active.

CC(C)NC(=O)COC(=O)c1cc(F)c(F)cc1Cl	SDO1 yeast rescue 5.57 | sdo1 rescue conf 0.0845
CCc1ccc(NC(=O)CSCc2ccc(C(=O)O)cc2)cc1	none (no result: Yeast growth inh, Yeast lifespan up, SDO1 yeast rescue)
Cc1ccc(N2C(=O)Nc3ccccc3C2(O)C(=O)N2CCN(c3ccccn3)CC2)cc1C (stereo not given)	none (no result: Yeast growth inh, Yeast lifespan up, SDO1 yeast rescue)
C=C(C)COc1ccc(-c2nc(N)ncc2Oc2ccc(OC)cc2)c(O)c1	SDO1 yeast rescue 3.48 | sdo1 rescue conf inactive
Cn1ncc(N=Cc2c(O)ccc3ccccc23)c1C(=O)Nc1cccc(Cl)c1	none (no result: Yeast growth inh, Yeast lifespan up, SDO1 yeast rescue)
O=C(CCCN1C(=O)c2ccccc2C1=O)NCC1CCCO1 (stereo not given)	none | sdo1 rescue conf inactive
COc1ccc2c(c1)C=C(C(=O)OCc1cccnc1)CO2	none (no result: Yeast growth inh, Yeast lifespan up, SDO1 yeast rescue)
CCN1C(=O)/C(=C\c2cn(-c3ccccc3)nc2-c2cccnc2)SC1=S	none (no result: Yeast growth inh, Yeast lifespan up, SDO1 yeast rescue)
COc1ccc(NC(=O)c2cc(-c3ccc(OC)c(OC)c3)on2)cc1OC	none | sdo1 rescue conf inactive
CC1=C(C)CC(C(=O)NCc2ccc3c(c2)OCO3)C(C(=O)O)C1 (stereo not given)	none | sdo1 rescue conf 0.0747
CNC(=O)c1c(NC(=O)c2nc3ccccc3s2)sc2c1CCC2	none | sdo1 rescue conf inactive
CCc1nc2ccccc2c(=O)n1NC(=O)c1c(O)c2ccccc2n(CC)c1=O	none (no result: Yeast growth inh, Yeast lifespan up, SDO1 yeast rescue)
COc1cc(NC(=S)NC(=O)c2ccccc2F)ccc1NC(=O)c1ccco1	none | sdo1 rescue conf inactive
COc1ccc(OC)c(-c2c3cc(O)c(=O)cc-3oc3cc(O)c(O)cc23)c1	Yeast growth inh 62.7, SDO1 yeast rescue 5.68 | sdo1 rescue conf inactive
Cc1cccc(N(C(=O)CCC(=O)Nc2nccs2)C(C(=O)NC(C)(C)C)c2ccc(O)cc2)c1 (stereo not given)	none (no result: Yeast growth inh, Yeast lifespan up, SDO1 yeast rescue)
Cc1c(C(=O)NC2CCCc3ccccc32)oc2ccc(S(=O)(=O)N3CCCCC3)cc12 (stereo not given)	SDO1 yeast rescue 9.35 | sdo1 rescue conf 0.0924
COc1cccc(-n2c(CCn3nc(C)c([N+](=O)[O-])c3C)n[nH]c2=S)c1	SDO1 yeast rescue 3.22 | sdo1 rescue conf inactive
CCn1c(CCCOc2ccc(Cl)cc2Cl)n[nH]c1=S	none (no result: Yeast growth inh, Yeast lifespan up, SDO1 yeast rescue)
CCn1c(SCC(=O)Nc2nc3ccccc3s2)nc2c(c1=O)SC(C)C2 (stereo not given)	none
COC(=O)[C@H](C)NC(=O)COc1ccccc1	SDO1 yeast rescue 3.82 | sdo1 rescue conf inactive
COc1ccc(Cl)cc1C(=O)Nc1nnn(C)n1	none | sdo1 rescue conf inactive
Cc1ccc(-c2csc3ncnc(N4CCc5ccccc5C4)c23)cc1	none
CCOc1cc(NC(=O)c2cccs2)c(OCC)cc1NC(=O)CCC(=O)NCC1CCCO1 (stereo not given)	none (no result: Yeast growth inh, Yeast lifespan up, SDO1 yeast rescue)
COc1ccc(Br)cc1C(=O)Nc1nnn(C)n1	none
Cn1c(-c2cnn(-c3ccccc3)c2-n2cccc2)n[nH]c1=S	none (no result: Yeast growth inh, Yeast lifespan up, SDO1 yeast rescue)
O=C(C1CCCCC1)N1CCN(C(=O)C2CCCCC2)CC1	SDO1 yeast rescue 11 | sdo1 rescue conf inactive
COc1ccccc1OCc1ccc(C(=O)NCCN(C)C)o1	none | sdo1 rescue conf 0.0968
Cn1c(N)c(C(=O)c2ccc(Cl)cc2)c(=O)n(C)c1=O	none
CCCCC(=O)Nc1cc(NC(=O)CC)ccc1Cl	SDO1 yeast rescue 3.4 | sdo1 rescue conf inactive
CCOC(=O)c1sc2nc3c(SCC(=O)O)cc(C(=O)c4cc(F)ccc4O)cn3c(=O)c2c1C	SDO1 yeast rescue 3.13 | sdo1 rescue conf inactive
Cc1nnc(NC(=O)CSc2ncnc3c2cnn3-c2ccccc2C)s1	none | sdo1 rescue conf inactive
CC(C)CC(NC(=O)COc1ccccc1)C(=O)O (stereo not given)	none
Cc1c(/C=N\NC(=O)c2cccc(F)c2)cnn1C	SDO1 yeast rescue 3.3 | sdo1 rescue conf 0.096
O=C(COC(=O)c1nc(-c2ccccc2)n(-c2cccc(C(F)(F)F)c2)n1)NCc1cccs1	none
Cc1ccccc1OCC(=O)NNC(=S)NC(=O)c1ccccc1[N+](=O)[O-]	none
O=C(CC12CC3CC(CC(C3)C1)C2)NCC(=O)N1CCCC1	SDO1 yeast rescue 3.97 | sdo1 rescue conf inactive
CCN(CC)C(=O)C(=O)N/N=C/c1ccc(F)cc1	none (no result: Yeast growth inh, Yeast lifespan up, SDO1 yeast rescue)
Cc1nn(-c2ccccc2)c(C)c1NC(=O)c1cccs1	SDO1 yeast rescue 3.28 | sdo1 rescue conf 0.0648
O=C(N/N=C/c1cccc(O)c1)c1ccc(COc2ccc3c(c2)CCC3)o1	none
Cc1ccccc1CSc1nc(-c2ccccc2)cc(=O)[nH]1	none
CN1CCN(C(=O)C2CCC(CNS(=O)(=O)c3cccc4cccnc34)CC2)CC1 (stereo not given)	none
Nc1c(S(=O)(=O)c2cccs2)c2nc3ccccc3nc2n1CCc1ccccc1	none
CCN(CC)S(=O)(=O)c1ccc(C(=O)OCC(=O)NCCN2C(=O)CSC2=O)cc1	none (no result: Yeast growth inh, Yeast lifespan up, SDO1 yeast rescue)
Cc1ccc(/C(O)=C2\C(=O)C(=O)N(CC(C)O)C2c2cccc(F)c2)cc1 (stereo not given)	none | sdo1 rescue conf inactive
COc1ccc(N2C(=O)C(Cl)=C(N3CCCC(C)C3)C2=O)cc1 (stereo not given)	none
CCC(C)N1CNc2c(c(=O)[nH]c(=S)n2-c2cccc(C)c2)C1 (stereo not given)	none (no result: Yeast growth inh, Yeast lifespan up, SDO1 yeast rescue)
O=C(C1CCN(S(=O)(=O)c2cccs2)CC1)N(c1ccccn1)C1CCCCC1	none (no result: Yeast growth inh, Yeast lifespan up, SDO1 yeast rescue)
COc1ccc(CNC(=O)c2cc(-c3ccc(OC)c(OC)c3)on2)cc1	SDO1 yeast rescue 8.71 | sdo1 rescue conf inactive
CC(C)NC(=O)c1ccccc1NC(=O)CN(c1ccc2c(c1)OCO2)S(C)(=O)=O	SDO1 yeast rescue 3.1 | sdo1 rescue conf inactive
O=S(=O)(Nc1ccccc1N1CCCCC1)c1ccc(F)cc1F	none (no result: Yeast growth inh, Yeast lifespan up, SDO1 yeast rescue)
Cn1cnnc1SCC(=O)c1ccc(O)c(O)c1	none (no result: Yeast growth inh, Yeast lifespan up, SDO1 yeast rescue)
CCOC(=O)c1c(NC(=S)Nc2ccc(C)cc2)sc2c1CCC2	none | sdo1 rescue conf 0.088
O=C(Nc1ccccc1)N(O)c1ccc(Cl)cc1	SDO1 yeast rescue 3.32 | sdo1 rescue conf 0.081
Cc1oc2cc(O)ccc2c(=O)c1-c1cnn(-c2ccccc2)c1	SDO1 yeast rescue 5 | sdo1 rescue conf inactive
CC1CCN(C(=O)C2CCC(CNS(=O)(=O)c3cccc4cccnc34)CC2)CC1 (stereo not given)	SDO1 yeast rescue 9.6 | sdo1 rescue conf inactive
CNC(=O)COC(=O)c1cc(F)c(F)cc1Cl	none
O=C(C1CCCCC1)N(Cc1ccccc1)c1ccccn1	SDO1 yeast rescue 10.6 | sdo1 rescue conf 0.0783
COc1ccc(C(CNC(=O)c2cc(C)oc2C)N2CCOCC2)cc1 (stereo not given)	none | sdo1 rescue conf 0.0818
O=C(C(c1ccccc1)c1ccccc1)N(Cc1ccco1)C1CCS(=O)(=O)C1 (stereo not given)	SDO1 yeast rescue 16 | sdo1 rescue conf 0.089
Cc1ccc(/C=C2/SC(=S)N(CCC(=O)N3CCN(c4ccccc4)CC3)C2=O)cc1	none
O=C(Nc1ccccc1)c1ccc(NCC2CCCO2)c([N+](=O)[O-])c1 (stereo not given)	SDO1 yeast rescue 11 | sdo1 rescue conf 0.086
O=C(Nc1ccc2c(c1)OCO2)C1CCCN(S(=O)(=O)Cc2ccccc2)C1 (stereo not given)	none | sdo1 rescue conf 0.082
CCOC(=O)c1c(-c2ccc(C)o2)csc1NC(=O)CN1CCCCC1	none (no result: Yeast growth inh, Yeast lifespan up, SDO1 yeast rescue)
